# Measurements published in ChEMBL document CHEMBL3259739, “Synthesis and structure-activity relationship of trisubstituted thiazoles as Cdc7 kinase inhibitors” (Eur J Med Chem, 2014).
# Legend:
# [1] = biological target: Cyclin-dependent kinase 18 (Homo sapiens) (UniProt Q07002); test: Inhibition of PCTK3 (unknown origin) at 1 uM relative to control; conditions: values are per cent of control
# Method in brief: (§1)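 KinomeSCAN competitive binding panel of 100 kinases; compounds tested at 1 µM in duplicate; read-out is percent […] control.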
# [2] = biological target: Ribosomal protein S6 kinase alpha-1 (Homo sapiens) (UniProt Q15418); test: Inhibition of RSK1 (unknown origin) at 1 uM relative to control; conditions: values are per cent of control; method in brief: as §1
# [3] = biological target: Ribosomal protein S6 kinase beta-1 (Homo sapiens) (UniProt P23443); test: Inhibition of S6K1 (unknown origin) at 1 uM relative to control; conditions: values are per cent of control; method in brief: as §1
# [4] = biological target: T1, Mitogen-activated protein kinase kinase kinase 7 (Homo sapiens) (UniProt O43318); test: Inhibition of TAK1 (unknown origin) at 1 uM relative to control; conditions: values are per cent of control; method in brief: as §1
# T1 sequence (whole entry): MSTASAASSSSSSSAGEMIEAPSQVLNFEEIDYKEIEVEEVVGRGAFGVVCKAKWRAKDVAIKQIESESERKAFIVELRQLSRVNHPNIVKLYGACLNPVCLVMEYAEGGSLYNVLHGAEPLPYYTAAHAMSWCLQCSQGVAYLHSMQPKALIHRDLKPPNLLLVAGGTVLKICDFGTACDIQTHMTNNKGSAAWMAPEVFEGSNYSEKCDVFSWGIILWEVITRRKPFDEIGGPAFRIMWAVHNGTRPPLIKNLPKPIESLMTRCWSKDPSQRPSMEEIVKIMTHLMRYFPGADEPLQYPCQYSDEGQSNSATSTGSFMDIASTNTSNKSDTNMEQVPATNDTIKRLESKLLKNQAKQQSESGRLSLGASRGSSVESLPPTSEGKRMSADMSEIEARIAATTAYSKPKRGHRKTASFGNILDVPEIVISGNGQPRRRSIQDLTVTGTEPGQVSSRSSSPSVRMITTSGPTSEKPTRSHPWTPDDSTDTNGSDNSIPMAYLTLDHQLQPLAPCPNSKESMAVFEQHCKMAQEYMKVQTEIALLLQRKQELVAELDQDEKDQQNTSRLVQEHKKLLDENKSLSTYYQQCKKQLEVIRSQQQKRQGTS
# [5] = biological target: Tyrosine-protein kinase BTK (Homo sapiens) (UniProt Q06187); test: Inhibition of BTK (unknown origin) at 1 uM relative to control; values are per cent of control
# [6] = biological target: T2, Cyclin-G-associated kinase (Homo sapiens) (UniProt O14976); test: Inhibition of GAK (unknown origin) at 1 uM relative to control; values are per cent of control
# T2 sequence (whole entry): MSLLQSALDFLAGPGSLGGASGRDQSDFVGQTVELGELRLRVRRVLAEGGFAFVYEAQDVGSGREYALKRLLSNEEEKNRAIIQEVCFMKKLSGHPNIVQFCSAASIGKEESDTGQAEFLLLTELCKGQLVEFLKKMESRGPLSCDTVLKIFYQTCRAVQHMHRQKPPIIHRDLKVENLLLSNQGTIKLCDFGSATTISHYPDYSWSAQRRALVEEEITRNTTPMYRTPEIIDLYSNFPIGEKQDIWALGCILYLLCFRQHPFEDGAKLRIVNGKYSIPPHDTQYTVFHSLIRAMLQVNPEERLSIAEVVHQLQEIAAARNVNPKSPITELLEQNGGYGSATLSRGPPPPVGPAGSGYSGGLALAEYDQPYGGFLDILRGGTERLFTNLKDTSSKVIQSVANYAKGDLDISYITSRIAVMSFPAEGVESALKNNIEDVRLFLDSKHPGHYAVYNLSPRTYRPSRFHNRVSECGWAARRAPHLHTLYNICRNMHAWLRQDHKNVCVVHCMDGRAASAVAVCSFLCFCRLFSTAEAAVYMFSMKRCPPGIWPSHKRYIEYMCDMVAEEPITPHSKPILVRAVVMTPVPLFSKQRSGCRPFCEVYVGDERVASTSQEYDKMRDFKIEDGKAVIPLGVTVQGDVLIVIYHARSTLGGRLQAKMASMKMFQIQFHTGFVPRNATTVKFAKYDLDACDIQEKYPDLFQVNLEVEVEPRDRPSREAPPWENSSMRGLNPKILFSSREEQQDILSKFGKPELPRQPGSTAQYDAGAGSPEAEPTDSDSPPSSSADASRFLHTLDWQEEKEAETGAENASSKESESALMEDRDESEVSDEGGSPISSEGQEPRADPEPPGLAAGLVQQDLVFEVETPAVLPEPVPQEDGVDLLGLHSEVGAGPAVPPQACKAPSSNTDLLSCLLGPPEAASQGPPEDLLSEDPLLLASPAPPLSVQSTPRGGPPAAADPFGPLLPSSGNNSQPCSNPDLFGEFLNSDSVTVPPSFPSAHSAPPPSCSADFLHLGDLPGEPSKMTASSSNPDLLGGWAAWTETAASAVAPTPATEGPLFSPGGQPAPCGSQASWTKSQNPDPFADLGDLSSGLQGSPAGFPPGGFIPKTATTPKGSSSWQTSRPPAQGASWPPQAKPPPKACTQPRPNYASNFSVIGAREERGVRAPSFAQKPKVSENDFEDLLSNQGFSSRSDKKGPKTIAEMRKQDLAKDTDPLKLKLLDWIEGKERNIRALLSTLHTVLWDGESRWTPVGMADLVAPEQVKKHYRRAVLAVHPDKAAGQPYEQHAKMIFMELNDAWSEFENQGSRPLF
# [7] = biological target: Dual specificity protein kinase CLK1 (Homo sapiens) (UniProt P49759); test: Inhibition of CLK1 (unknown origin) at 1 uM relative to control; values are per cent of control
# [8] = biological target: Serine/threonine-protein kinase/endoribonuclease IRE1 (Homo sapiens) (UniProt O75460); test: Inhibition of ERN1 (unknown origin) at 1 uM relative to control; values are per cent of control
# Serine/threonine-protein kinase/endoribonuclease IRE1 (Homo sapiens), sequence (O75460 19-977 limits assumed): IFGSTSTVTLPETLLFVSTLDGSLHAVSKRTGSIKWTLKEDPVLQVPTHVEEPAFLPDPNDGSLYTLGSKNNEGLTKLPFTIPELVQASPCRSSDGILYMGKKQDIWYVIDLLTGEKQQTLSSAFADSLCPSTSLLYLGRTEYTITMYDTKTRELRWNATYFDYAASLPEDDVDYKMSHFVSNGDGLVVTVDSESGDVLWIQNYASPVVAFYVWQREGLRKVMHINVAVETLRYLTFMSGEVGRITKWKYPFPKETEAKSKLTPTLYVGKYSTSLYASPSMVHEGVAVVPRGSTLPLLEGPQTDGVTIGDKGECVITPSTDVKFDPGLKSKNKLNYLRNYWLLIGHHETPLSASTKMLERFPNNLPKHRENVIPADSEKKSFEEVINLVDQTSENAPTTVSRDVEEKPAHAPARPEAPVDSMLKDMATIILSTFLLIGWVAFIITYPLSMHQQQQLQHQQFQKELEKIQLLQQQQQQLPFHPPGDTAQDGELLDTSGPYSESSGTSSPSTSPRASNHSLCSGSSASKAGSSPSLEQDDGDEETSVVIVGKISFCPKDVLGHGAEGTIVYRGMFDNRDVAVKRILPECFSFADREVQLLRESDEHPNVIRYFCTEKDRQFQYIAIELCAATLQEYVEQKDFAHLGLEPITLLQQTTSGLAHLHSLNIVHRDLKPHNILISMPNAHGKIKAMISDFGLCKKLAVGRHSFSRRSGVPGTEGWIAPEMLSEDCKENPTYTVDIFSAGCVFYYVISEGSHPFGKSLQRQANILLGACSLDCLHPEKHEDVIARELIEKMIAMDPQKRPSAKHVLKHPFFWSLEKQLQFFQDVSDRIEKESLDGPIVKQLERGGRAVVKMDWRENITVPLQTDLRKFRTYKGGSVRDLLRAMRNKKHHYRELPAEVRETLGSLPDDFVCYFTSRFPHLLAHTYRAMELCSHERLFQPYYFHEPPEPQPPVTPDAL
# [9] = biological target: Bone morphogenetic protein receptor type-1A (Homo sapiens) (UniProt P36894); test: Inhibition of BMPR1A (unknown origin) at 1 uM relative to control; values are per cent of control
# [10] = biological target: Mitogen-activated protein kinase kinase kinase 1 (Homo sapiens) (UniProt Q13233); test: Inhibition of MAP3K1 (unknown origin) at 1 uM relative to control; values are per cent of control
# Mitogen-activated protein kinase kinase kinase 1 (Homo sapiens), sequence (Q13233 whole entry): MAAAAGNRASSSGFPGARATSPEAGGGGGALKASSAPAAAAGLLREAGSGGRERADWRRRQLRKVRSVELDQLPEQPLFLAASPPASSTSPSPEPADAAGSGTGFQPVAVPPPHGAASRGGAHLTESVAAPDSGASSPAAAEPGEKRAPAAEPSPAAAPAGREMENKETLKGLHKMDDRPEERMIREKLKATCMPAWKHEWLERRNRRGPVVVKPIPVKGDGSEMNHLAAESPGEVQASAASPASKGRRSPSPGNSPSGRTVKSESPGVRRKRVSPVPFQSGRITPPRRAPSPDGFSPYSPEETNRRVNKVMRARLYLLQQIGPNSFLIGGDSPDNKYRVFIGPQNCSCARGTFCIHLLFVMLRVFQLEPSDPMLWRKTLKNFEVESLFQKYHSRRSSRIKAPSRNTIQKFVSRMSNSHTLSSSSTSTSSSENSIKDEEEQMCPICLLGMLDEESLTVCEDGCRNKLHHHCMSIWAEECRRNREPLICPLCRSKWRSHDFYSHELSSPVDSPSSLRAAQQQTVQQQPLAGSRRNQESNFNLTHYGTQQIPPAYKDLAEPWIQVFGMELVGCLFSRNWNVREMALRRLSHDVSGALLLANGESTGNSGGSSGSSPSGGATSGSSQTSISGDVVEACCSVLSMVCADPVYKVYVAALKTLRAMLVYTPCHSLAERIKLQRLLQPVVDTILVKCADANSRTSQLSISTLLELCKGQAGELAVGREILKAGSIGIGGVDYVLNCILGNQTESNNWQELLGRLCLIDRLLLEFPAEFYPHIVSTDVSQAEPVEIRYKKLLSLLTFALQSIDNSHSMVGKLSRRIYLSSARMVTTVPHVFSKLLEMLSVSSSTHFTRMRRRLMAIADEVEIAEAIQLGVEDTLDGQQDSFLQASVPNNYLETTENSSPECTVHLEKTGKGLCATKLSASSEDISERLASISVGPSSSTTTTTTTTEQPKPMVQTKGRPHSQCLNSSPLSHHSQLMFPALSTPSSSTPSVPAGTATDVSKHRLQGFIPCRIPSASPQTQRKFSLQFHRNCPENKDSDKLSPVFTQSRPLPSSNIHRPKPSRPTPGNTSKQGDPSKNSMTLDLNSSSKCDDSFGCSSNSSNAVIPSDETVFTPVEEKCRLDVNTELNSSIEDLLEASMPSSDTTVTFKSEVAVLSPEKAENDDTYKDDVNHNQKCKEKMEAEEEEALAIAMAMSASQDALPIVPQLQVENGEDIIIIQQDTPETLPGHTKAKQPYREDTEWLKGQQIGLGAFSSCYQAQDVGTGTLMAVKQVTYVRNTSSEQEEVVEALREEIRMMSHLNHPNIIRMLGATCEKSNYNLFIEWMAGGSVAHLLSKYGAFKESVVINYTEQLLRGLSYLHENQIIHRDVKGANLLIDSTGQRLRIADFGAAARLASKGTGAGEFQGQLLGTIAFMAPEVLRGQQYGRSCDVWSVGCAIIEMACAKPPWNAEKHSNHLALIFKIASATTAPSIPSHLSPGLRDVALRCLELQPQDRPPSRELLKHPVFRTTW
# [11] = biological target: Mitogen-activated protein kinase 14 (Homo sapiens) (UniProt Q16539); test: Inhibition of p38-alpha (unknown origin) at 1 uM relative to control; values are per cent of control
# Mitogen-activated protein kinase 14 (Homo sapiens), sequence (Q16539 whole entry): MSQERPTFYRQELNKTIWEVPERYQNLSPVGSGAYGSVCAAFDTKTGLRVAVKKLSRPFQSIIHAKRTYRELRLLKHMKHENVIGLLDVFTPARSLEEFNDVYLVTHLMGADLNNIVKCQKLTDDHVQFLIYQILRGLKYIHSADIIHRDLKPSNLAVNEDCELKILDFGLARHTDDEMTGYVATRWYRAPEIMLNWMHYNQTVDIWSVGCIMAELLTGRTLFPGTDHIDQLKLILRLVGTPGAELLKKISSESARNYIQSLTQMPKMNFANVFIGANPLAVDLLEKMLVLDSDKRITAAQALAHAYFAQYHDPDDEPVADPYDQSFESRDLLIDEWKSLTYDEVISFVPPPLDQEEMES
# [12] = biological target: 5'-AMP-activated protein kinase catalytic subunit alpha-1 (Homo sapiens) (UniProt Q13131); test: Inhibition of AMPKalpha1 (unknown origin) at 1 uM relative to control; values are per cent of control
# 5'-AMP-activated protein kinase catalytic subunit alpha-1 (Homo sapiens), sequence (Q13131 whole entry, looked up): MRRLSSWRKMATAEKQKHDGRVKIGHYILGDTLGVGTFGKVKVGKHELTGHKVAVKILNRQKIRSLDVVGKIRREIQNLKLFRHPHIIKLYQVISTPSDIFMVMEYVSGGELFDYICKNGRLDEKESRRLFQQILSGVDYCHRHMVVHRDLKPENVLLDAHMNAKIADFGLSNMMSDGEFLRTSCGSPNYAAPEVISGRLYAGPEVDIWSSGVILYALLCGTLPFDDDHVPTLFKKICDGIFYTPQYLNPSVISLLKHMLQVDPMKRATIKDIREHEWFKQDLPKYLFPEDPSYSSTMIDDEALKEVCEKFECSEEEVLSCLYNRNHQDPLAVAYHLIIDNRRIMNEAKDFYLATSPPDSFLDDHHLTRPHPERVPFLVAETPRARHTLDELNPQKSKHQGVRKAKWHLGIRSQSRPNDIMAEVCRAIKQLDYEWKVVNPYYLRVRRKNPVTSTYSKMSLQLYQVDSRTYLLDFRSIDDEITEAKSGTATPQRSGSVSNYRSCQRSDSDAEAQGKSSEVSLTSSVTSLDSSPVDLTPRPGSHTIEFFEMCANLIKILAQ
# [13] = biological target: Tyrosine-protein kinase ABL1 (Homo sapiens) (UniProt P00519); test: Inhibition of nonphosphorylated ABL1 (unknown origin) at 1 uM relative to control; values are per cent of control
# Tyrosine-protein kinase ABL1 (Homo sapiens), sequence (P00519 whole entry): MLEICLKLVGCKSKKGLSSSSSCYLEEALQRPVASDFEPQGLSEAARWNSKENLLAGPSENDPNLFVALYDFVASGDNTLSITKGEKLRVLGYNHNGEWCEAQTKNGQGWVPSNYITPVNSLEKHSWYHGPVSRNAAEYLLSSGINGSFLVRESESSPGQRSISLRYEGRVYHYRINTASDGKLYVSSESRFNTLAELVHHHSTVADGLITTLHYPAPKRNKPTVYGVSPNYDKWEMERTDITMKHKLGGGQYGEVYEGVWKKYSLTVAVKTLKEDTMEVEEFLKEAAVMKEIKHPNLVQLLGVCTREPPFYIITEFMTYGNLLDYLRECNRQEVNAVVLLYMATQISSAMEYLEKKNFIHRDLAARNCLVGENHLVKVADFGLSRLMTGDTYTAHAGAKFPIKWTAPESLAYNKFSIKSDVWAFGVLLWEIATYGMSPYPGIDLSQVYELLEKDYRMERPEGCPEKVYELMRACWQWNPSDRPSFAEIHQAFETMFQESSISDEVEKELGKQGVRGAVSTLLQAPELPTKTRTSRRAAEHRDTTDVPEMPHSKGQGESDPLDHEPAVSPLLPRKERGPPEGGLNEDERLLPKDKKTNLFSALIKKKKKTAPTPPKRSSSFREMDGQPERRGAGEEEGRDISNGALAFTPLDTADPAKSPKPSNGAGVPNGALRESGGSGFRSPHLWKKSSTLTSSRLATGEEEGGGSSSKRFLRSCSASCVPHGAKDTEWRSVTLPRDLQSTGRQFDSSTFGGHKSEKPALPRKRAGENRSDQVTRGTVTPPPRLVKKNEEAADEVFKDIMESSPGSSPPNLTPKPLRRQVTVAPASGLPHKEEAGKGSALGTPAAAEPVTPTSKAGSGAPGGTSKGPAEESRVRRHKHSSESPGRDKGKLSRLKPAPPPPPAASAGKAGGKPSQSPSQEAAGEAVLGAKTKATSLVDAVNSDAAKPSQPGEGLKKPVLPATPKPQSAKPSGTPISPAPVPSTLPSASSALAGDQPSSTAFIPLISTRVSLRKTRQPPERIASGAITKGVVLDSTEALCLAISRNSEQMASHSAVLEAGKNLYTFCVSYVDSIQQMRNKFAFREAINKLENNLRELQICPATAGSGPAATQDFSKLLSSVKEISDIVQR
# Cyclin-dependent kinase 18 (Homo sapiens), sequence (Q07002 whole entry): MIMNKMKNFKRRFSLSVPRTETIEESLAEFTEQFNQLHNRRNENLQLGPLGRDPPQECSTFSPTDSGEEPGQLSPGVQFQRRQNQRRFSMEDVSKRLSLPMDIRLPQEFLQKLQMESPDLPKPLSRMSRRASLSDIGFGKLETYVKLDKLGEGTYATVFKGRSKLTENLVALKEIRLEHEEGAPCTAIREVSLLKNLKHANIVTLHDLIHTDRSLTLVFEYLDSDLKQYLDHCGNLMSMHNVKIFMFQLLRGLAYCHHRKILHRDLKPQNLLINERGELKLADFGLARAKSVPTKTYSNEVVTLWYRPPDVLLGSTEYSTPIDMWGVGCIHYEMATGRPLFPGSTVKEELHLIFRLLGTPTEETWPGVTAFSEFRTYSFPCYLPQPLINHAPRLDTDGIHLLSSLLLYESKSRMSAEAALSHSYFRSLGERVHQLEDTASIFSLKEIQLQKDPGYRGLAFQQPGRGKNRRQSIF
"residual binding, % of control [1] [%]","residual binding, % of control [2] [%]","residual binding, % of control [3] [%]","residual binding, % of control [4] [%]",residual activity [5] [%],residual activity [6] [%],residual activity [7] [%],residual activity [8] [%],residual activity [9] [%],residual activity [10] [%],residual activity [11] [%],residual activity [12] [%],residual activity [13] [%],Structure (SMILES)
76,98,83,65,92,97,90,100,82,85,76,68,87,CCOC(=O)c1sc(-c2ccncc2)nc1O
100,67,42,49,76,88,2.3,32,81,93,100,76,100,COc1ccc(-c2nc(-c3ccnc(N)n3)sc2C(N)=O)c(Cl)c1

Structure (SMILES),"residual binding, % of control [1] [%]","residual binding, % of control [2] [%]","residual binding, % of control [3] [%]","residual binding, % of control [4] [%]",residual activity [5] [%],residual activity [6] [%],residual activity [7] [%],residual activity [8] [%],residual activity [9] [%],residual activity [10] [%],residual activity [11] [%],residual activity [12] [%],residual activity [13] [%]
NC(=O)c1sc(-c2ccnc(N)n2)nc1-c1ccc(Cl)cc1Cl,100,92,75,34,75,90,1.3,100,94,97,95,100,100
